Lmaj promast: inhibitors of Leishmania major promastigote growth; Leishmania major promastigotes, resazurin fluorescence viability; inhibition, % at 10 µM; 9% of 200,000 active; AID 1063; in the data active = inhibition above about 50%;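 note: promastigotes grown with compound for 44 hours at 28 °C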
HSF1 activator: increases HSF-1 driven luciferase reporter signal; NIH3T3-HGL HSF-1 luciferase reporter, MG132, 8 h; 100% = twice DMSO control signal; activation, % at 9 µM; 1.7% of 300,000 active;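 active = mean replicate activation of at least 50% with a set share of replicates each reaching 50%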;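 note: 0% = median of the neutral control wells and 100% = twice that signal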
Hsp70 activator: switches on Hsp70 transcription; AID 1203; activation, % at 10 µM; 0.04% of 200,000 active; HeLa Hsp70 promoter luciferase reporter, luminescence; scaled: vehicle 0, proteasome-inhibitor control 100%;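 active = activation above the mean across all tested compounds plus 3 SD, cutoff set per campaign, cut at about 5.5% in these data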;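 note: 100% = MG132 at 30 µM as the positive control and 0% = DMSO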
HSF1 inhib: HSF1 inhibition; NIH3T3-HGL HSE-luciferase, MG132-induced, luminescence 8 h; active compounds read low; activity change, negative = inhibition, % at 7.5 µM (by protocol); 0.77% of 300,000 active;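 active = more than half of replicate wells show activity change below -50%, luminescence cut by over half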;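 note: luciferase reports HSF-1 transcriptional activity via heat shock element; 0% = median of DMSO wells and -100% = zero luminescence signal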
T cruzi inh: blocks replication of Trypanosoma cruzi; T. cruzi beta-gal in NIH3T3, luminescence, 90 h; inhibition, % (test concentration not listed); 1.4% of 300,000 active; AID 1885;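 active = mean inhibition across valid replicates above about 55%, limit read from the data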;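 note: signal also drops with host cell toxicity which is not excluded here; 0% = plate median of DMSO wells and 100% = zero luminescence signal; higher percent means less beta-gal luminescence so fewer parasites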
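System: Mouse NIH/3T3 fibroblasts infected with β-gal-expressing T. cruzi Tulahuen C4 | Quantity: NIH/3T3 cells, 5,000 per well | Reagent: 5000 reporter trypomastigotes per well | Dosing: Compound pinned at 50 nL/well, DMSO | Schedule: 3 h host attachment, then at least 90 h co-culture | Detection: GalScreen luminescence, 60 min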
* = called active by the depositor; ? = inconclusive; · = not tested or not shown. Shown is part of a subset that was picked to be rich in hits.

SMILES	Lmaj promast	HSF1 activator	Hsp70 activator	HSF1 inhib	T cruzi inh
COc1ccc(-c2[nH]ncc2CN2CCC(OCc3cccnc3)CC2)c(F)c1	7	-2	0	-8	-1
[O-]/[N+](=C/c1cccnc1)c1ccc(Br)cc1	-8	35	0	22	8
CCCN1CCC(N2CCCC(C(=O)O)C2)CC1 (stereo not given)	2	3	0	0	15
CCOC(=O)C(CC)(CC)C(=O)/C=C/c1cccc(Br)c1	100*	251*	0	159	42
Clc1cc(Br)ccc1OCCOCCN1CCCC1	·	-5	·	-3	59*
O=[N+]([O-])c1cc([N+](=O)[O-])c(Oc2c(F)cccc2F)cc1NN1CCCCC1	·	62*	·	30	-25
COc1ccc(N2CCN(CCCn3c(=S)[nH]c4ncccc4c3=O)CC2)cc1	-1	-64	0	-56*	32
NS(=O)(=O)c1ccc(N=Nc2ccc(O)c3ncccc23)cc1	·	-11	·	-14	66*
CCC(=O)N1CCc2cc(S(=O)(=O)NC(Cc3ccccc3)C(=O)O)ccc21 (stereo not given)	·	-13	·	-9	-11
CCCCCC(=O)Nc1cc(S(=O)(=O)N2CCOCC2)ccc1N1CCN(C)CC1	·	-8	·	-3	64*
CC[n+]1ccccc1/C=C/c1ccc(N(C)C)cc1	96*	12	0	8	59*
CCCN1C(=O)c2ccccc2NC1c1ccc(Cl)c(Cl)c1 (stereo not given)	·	?	·	24	8
CCN1C(=S)SC(=O)C1=C1C=C(C)N(Cc2ccco2)C(C)=C1	-6	-59	0	-54*	17
Cc1ccc(-c2csc3ncnc(-n4nnc5ccccc54)c23)cc1C	76*	6	0	-8	-9
N#CC1=C(N)Oc2cc3ccccc3cc2C1c1cccnc1 (stereo not given)	85*	-3	0	-3	0
Cc1ccccc1-c1ccc(Nc2ccc(N3CCOCC3)cc2)nn1	10	7	0	7	70*
N#C/C(=C/c1ccc(Sc2nc3ccccc3[nH]2)o1)c1cccc(F)c1	16	32	0	22	-1
CCOC(=O)C1(CCCc2ccccc2)CCN(S(=O)(=O)N(C)C)CC1	·	4	·	6	5
COc1cccc(CC2(CO)CCN(Cc3cnc(N4CCOCC4)s3)CC2)c1	-2	-18	0	-2	37
CC(C)c1nnc(NC(=O)c2nc(S(=O)(=O)Cc3ccc(F)cc3)ncc2Cl)s1	·	-87	·	-84*	-25
CS(=O)(=O)N1CCc2cc(-c3csc(NC(=O)Cc4ccccc4)n3)ccc21	25	11	-1	-9	55*
CC1(C)Cc2c(sc3nc(C4CC4)n(N)c(=O)c23)CO1	·	-71	·	-60*	8
CCNC(=S)N(CCc1c(C)[nH]c2ccc(F)cc12)Cc1cccnc1	·	-20	·	2	39
CC1CN(CCOCCSc2ccc(Cl)cc2)CC(C)O1 (stereo not given)	·	16	·	-1	62*
Cc1cccc(C(=O)Nc2cccc(NC(=O)c3ccccc3)c2)c1	·	4	·	2	3
SMILES	Lmaj promast	HSF1 activator	Hsp70 activator	HSF1 inhib	T cruzi inh
CCNC(=S)N1CCC(c2nc3ccccc3s2)CC1	-3	0	0	-5	5
Cc1ccc(Cl)c(OCCN2CCCC(C)C2)c1 (stereo not given)	91*	-9	0	0	-26
CC(C)NC(=O)/C(C#N)=C/c1ccc(N(C)C)o1	·	0	·	2	-2
O=C(CNC(=O)c1ccccc1F)N/N=C/c1cc(Br)ccc1OC(=O)/C=C/c1ccco1	87*	34	0	29	34
c1ccc(-c2ccccc2OCCOCCN2CCc3ccccc3C2)cc1	77*	-3	0	-7	29
O=C(CNC(=O)COc1ccccc1)NCc1cccnc1	·	15	·	-4	-4
S=C(NCCC(c1ccccc1)c1ccccc1)Nc1ccccc1Cl	14	4	0	0	-12
CCCC(=O)OCCNc1cc(Sc2nc3ccccc3[nH]2)c2nonc2c1[N+](=O)[O-]	53*	28	0	43	18
CCOC(=O)c1c(NC(=O)CSc2nnc3c(n2)[nH]c2ccccc23)sc2c1CCN(C)C2	100*	22	0	0	77*
COc1cc(NC(=O)Nc2cccc(Cl)c2)c(OC)cc1NC(=O)CN1CCCCC1	51*	6	0	2	32
Cc1ccc(/C=C2\C(=O)ON=C2c2ccccc2)o1	0	3	0	-4	-16
